Laboratory results taken from ChEMBL document CHEMBL1121388, “Analgesic narcotic antagonists. 2. 8-Alkymorphinan-6-ones” (J Med Chem, 1980).
Active and inactive are the calls of the source. The calls are words filed in the database; no cut-off is given here.

Columns and labels:
[1] = system: Mus musculus; assay: The effective dose was measured by using mouse writhing assay after the compound administered subcutaneously.; format: functional; details: sc
Method in brief: (§1)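 Analgesia in the mouse writhing test induced by acetic acid, with compound given subcutaneously. Salts were dissolved in distilled H₂O; free bases were dissolved by dropwise 1 N HCl and then diluted.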

[2] = system: Rattus norvegicus; assay: The effective dose was measured by using rat tail flick assay after the compound administered intraperitoneally.; format: functional; details: ip
[3] = species on record: Rattus norvegicus; assay: Ratio of agonist to that of antagonist activity; format: functional
[4] = system: Rattus norvegicus; assay: Effective dose was measured by using rat tail flick assay after subcutaneous administration; format: functional; details: sc
Method in brief: (§2)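 Agonist activity in the rat heat-stimulus tail-flick test. Drug was given subcutaneously and rats were tested 20 min after dosing. Salts were dissolved in distilled H₂O; free bases were dissolved with dropwise 1 N HCl and then diluted. ED₅₀ or inactivity/lethality recorded at the dose indicated.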

[5] = system: Rattus norvegicus; assay: The Effective dose was measured by using rat tail flick assay after the compound administered subcutaneously at a dose of 28 umol/kg; IA means inactive at the given dose; format: functional, organism-based; method in brief: as §2
[6] = system: Mus musculus; assay: The Effective dose was measured by using mouse writhing assay after the compound administered subcutaneously at a dose of 25 umol/kg; IA means inactive at the given dose; format: functional, organism-based; method in brief: as §1
[7] = system: Rattus norvegicus; assay: The Effective dose was measured by using rat tail flick assay after the compound administered intraperitoneally at a dose of 9 umol/kg; IA means inactive at the given dose; format: functional, organism-based
[8] = system: Mus musculus; assay: The Effective dose was measured by using mouse writhing assay after the compound administered subcutaneously at a dose of 50 umol/kg; IA means inactive at the given dose; format: functional, organism-based; method in brief: as §1
[9] = system: Rattus norvegicus; assay: The %change in weight from day 0 to day1 after administering the compound at dose of 40 (mg/kg)/day in rat; format: functional
Method in brief: (§3)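 Rat physical dependence liability study: drug infused at the stated mg/kg/day for 6 days, with saline-infused controls for 6 days. Body weight was recorded daily and expressed as % change from day 0 on days 1–4. Groups of 4–6 rats; values are means ±.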

[10] = system: Rattus norvegicus; assay: The %change in weight from day 0 to day 2 after administering the compound at dose of 40 (mg/kg)/day in rat; format: functional; method in brief: as §3
[11] = system: Rattus norvegicus; assay: The %change in weight from day 0 to day 3 after administering the compound at dose of 40 (mg/kg)/day in rat; format: functional; method in brief: as §3
[12] = system: Rattus norvegicus; assay: The %change in weight from day 0 to day 4 after administering the compound at dose of 40 (mg/kg)/day in rat; format: functional; method in brief: as §3
[13] = system: Mus musculus; assay: The Effective dose was measured by using mouse writhing assay after the compound administered subcutaneously at a dose 27umol/kg; IA means inactive at the given dose; format: functional, organism-based; method in brief: as §1
[14] = system: Rattus norvegicus; assay: The Effective dose was measured by using rat tail flick assay after the compound administered subcutaneously at a dose 27umol/kg; IA means inactive at the given dose; format: functional, organism-based; method in brief: as §2
[15] = system: Mus musculus; assay: The Effective dose was measured by using mouse writhing assay 5 min after the compound administered subcutaneously; format: functional; details: sc
[16] = system: Rattus norvegicus; assay: The Effective dose was measured by using rat tail flick assay after the compound administered intraperitoneally at a dose of 25 umol/kg; IA means inactive at the given dose; format: functional, organism-based

Compound	ED50 [1]	ED50 [2]	also measured
COc1ccc2c(c1)C13CCN(CC4CCC4)C(C2)[C@@H]1[C@@H](C)CC(=O)C3.Cl (some centres undefined)	1.38 µmol/kg	16.4 µmol/kg	Ratio [3]: 0.08
COc1ccc2c(c1)C13CCN(C)C(C2)[C@@H]1CCC(=O)C3 (some centres undefined)	1.72 µmol/kg		ED50 [4]: 2.32 µmol/kg
CCC[C@@H]1CC(=O)CC23CCN(C)C(Cc4ccc(OC)cc42)[C@@H]13 (some centres undefined)	55 µmol/kg		ED50 [5]: inactive
CCC[C@H]1CC(=O)CC23CCN(CC4CC4)C(Cc4ccc(O)cc42)[C@H]13 (some centres undefined)		24.3 µmol/kg	ED50 [6]: inactive
CN1CCC23CC(=O)CC[C@H]2C1Cc1ccc(O)cc13 (some centres undefined)	0.52 µmol/kg		ED50 [4]: 70 µmol/kg
CCC1CCCC23CCN(CC4CCC4)C(Cc4ccc(O)cc42)[C@H]13 (some centres undefined)	> 25 µmol/kg		ED50 [7]: inactive
C=CCN1CCC23CC(=O)CC(C)[C@H]2C1Cc1ccc(O)cc13 (some centres undefined)	> 25 µmol/kg	0.65 µmol/kg	
C=CCN1CC[C@]23c4c5ccc(O)c4O[C@H]2[C@@H](O)C=C[C@H]3[C@H]1C5 [NALORPHINE]			Ratio [3]: 1.42
O=C1CC[C@@H]2C3Cc4ccc(O)cc4C2(CCN3CC2CCC2)C1 (some centres undefined)	2.6 µmol/kg	13.8 µmol/kg	
CC[C@H]1CC(=O)CC23CCN(CC4CC4)C(Cc4ccc(O)cc42)[C@H]13 (some centres undefined)		4.7 µmol/kg	ED50 [8]: inactive
CC[C@@H]1CC(=O)CC23CCN(CC4CCC4)C(Cc4ccc(O)cc42)[C@@H]13 (some centres undefined)	> 24 µmol/kg	11.6 µmol/kg	
O=C(O)C(O)C(O)C(=O)O.Oc1ccc2c(c1)[C@@]13CCCC[C@@]1(O)[C@@H](C2)N(CC1CCC1)CC3 [BUTORPHANOL TARTRATE]			Change [9]: -6.6%; Change [10]: -3.1%; Change [11]: 0.9%; Change [12]: 2.2%
C[C@@H]1CC(=O)CC23CCN(C)C(Cc4ccc(O)cc42)[C@@H]13 (some centres undefined)	1.18 µmol/kg		ED50 [4]: 0.93 µmol/kg
Oc1ccc2c(c1)[C@@]13CCCC[C@@]1(O)[C@@H](C2)N(CC1CCC1)CC3 [BUTORPHANOL]	0.34 µmol/kg	2 µmol/kg	Ratio [3]: 0.17
CC[C@H]1CC(=O)CC23CCN(C)C(Cc4ccc(OC)cc42)[C@H]13 (some centres undefined)	3.23 µmol/kg		ED50 [4]: 10.6 µmol/kg
CCC[C@H]1CC(=O)CC23CCN(C)C(Cc4ccc(O)cc42)[C@H]13 (some centres undefined)			ED50 [13]: inactive; ED50 [14]: inactive
COc1ccc2c(c1)C13CCN(C)C(C2)[C@@H]1[C@@H](C)CC(=O)C3 (some centres undefined)	1.34 µmol/kg		ED50 [4]: 3.57 µmol/kg
C[C@H]1CC(=O)C[C@]23CCN(CC4CC4)[C@H](Cc4ccc(O)cc42)[C@H]13	10.2 µmol/kg	1.8 µmol/kg	Ratio [3]: 5.7
CC[C@H]1CC(=O)CC23CCN(CC4CCC4)C(Cc4ccc(O)cc42)[C@H]13.Cl (some centres undefined)		0.82 µmol/kg	ED50 [15]: 0.54 µmol/kg; Ratio [3]: 0.65
C[C@H]1[C@H]2Cc3ccc(O)cc3[C@]1(C)CCN2CC1CC1 [CYCLAZOCINE]	0.41 µmol/kg	0.81 µmol/kg	Ratio [3]: 0.5
C=CCN1CCC23CC(=O)CC(C)[C@H]2C1Cc1ccc(OC)cc13 (some centres undefined)	3.47 µmol/kg	> 24 µmol/kg	
CC[C@@H]1CC(=O)CC23CCN(CC4CC4)C(Cc4ccc(OC)cc42)[C@@H]13 (some centres undefined)		1.64 µmol/kg	ED50 [6]: inactive
C[C@H]1CC(=O)CC23CCN(CC4CCC4)C(Cc4ccc(O)cc42)[C@H]13.Cl (some centres undefined)	0.29 µmol/kg	2.79 µmol/kg	Ratio [3]: 0.1
CCC[C@@H]1CC(=O)CC23CCN(CC4CCC4)C(Cc4ccc(O)cc42)[C@@H]13 (some centres undefined)	> 24 µmol/kg	4.5 µmol/kg	
CCC[C@H]1CC(=O)CC23CCN(CC4CCC4)C(Cc4ccc(O)cc42)[C@H]13 (some centres undefined)	1.06 µmol/kg	7.67 µmol/kg	
CCC[C@H]1CC(=O)CC23CCN(CC4CC4)C(Cc4ccc(OC)cc42)[C@H]13 (some centres undefined)	12.4 µmol/kg		ED50 [16]: inactive
CC(C)=CCN1CC[C@]2(C)c3cc(O)ccc3C[C@H]1[C@H]2C [(+)-PENTAZOCINE]			Ratio [3]: 0.36
C[C@@H]1CC(=O)CC23CCN(CC4CC4)C(Cc4ccc(O)cc42)[C@@H]13 (some centres undefined)		0.89 µmol/kg	ED50 [6]: inactive
CC[C@@H]1CC(=O)CC23CCN(C)C(Cc4ccc(O)cc42)[C@@H]13 (some centres undefined)	2.11 µmol/kg		ED50 [4]: 2.31 µmol/kg
